Experimental data published in article PMC5939375 (Biochemistry, 2016).
“Also recorded” adds a separate entry of the source.

Tests used:
reduced WT FDTS [1] = target: T1, reduced WT FDTS (Thermotoga maritima, UniProt Q9WYT0); details: cited from earlier work
T1 sequence (Q9WYT0 1-220): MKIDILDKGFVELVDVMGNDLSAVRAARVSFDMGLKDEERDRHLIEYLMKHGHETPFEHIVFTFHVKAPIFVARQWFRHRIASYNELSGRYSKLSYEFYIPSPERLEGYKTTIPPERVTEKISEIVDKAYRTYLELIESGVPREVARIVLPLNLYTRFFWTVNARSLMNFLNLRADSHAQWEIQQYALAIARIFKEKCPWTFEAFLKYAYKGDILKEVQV

reduced WT FDTS [2] = target: T1, reduced WT FDTS; assay: Reactivity of dUMP analogs with reduced FDTS in the presence of CH2THF; type: biochemical; details: anaerobic, 0.1 M Tris-HCl pH 8 at 25 °C; 200 μM CH2THF; 10 mM dU or 200 μM dUMS; over four hours
Method in brief: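 Recombinant T. maritima WT enzyme, purified, converted to apo-protein with concentrated NaCl, and reconstituted with exogenous FAD after desalting. Run in anaerobic cuvettes in 0.1 M Tris-HCl, pH 8, 25 °C. To reduced enzyme, CH2THF (200 μM final) was added first, then test compound (final concentration as listed). Flavin spectra were followed by scanning spectrophotometry. The mixture was afterwards analysed by HPLC for 2′-deoxythymidine-5′-monosulfate.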

WT FDTS [3] = target: T2, WT FDTS (Thermotoga maritima, UniProt Q9WYT0); assay: Spectrophotometric titration of oxidized WT FDTS with ligand; type: binding
R90A FDTS [4] = target: T3, R90A FDTS (Thermotoga maritima, UniProt Q9WYT0, R90A); assay: Spectrophotometric titration of R90A FDTS with ligand; type: binding
T3 sequence (Q9WYT0 whole entry R90A): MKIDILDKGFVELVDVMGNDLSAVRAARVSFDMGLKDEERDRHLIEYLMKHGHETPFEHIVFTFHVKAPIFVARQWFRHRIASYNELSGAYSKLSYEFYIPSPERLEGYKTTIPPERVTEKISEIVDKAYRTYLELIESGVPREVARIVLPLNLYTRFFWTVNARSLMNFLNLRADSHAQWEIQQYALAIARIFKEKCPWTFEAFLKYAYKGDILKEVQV

[5] = cited from earlier work
R90A FDTS [6] = target: T3, R90A FDTS; details: R90A variant; oxidative half-reaction with dUMP and CH2THF; cited from earlier work
WT FDTS [7] = target: T2, WT FDTS
R174A FDTS [8] = target: T4, R174A FDTS (Thermotoga maritima, UniProt Q9WYT0, R174A); details: R174A variant; oxidative half-reaction with dUMP and CH2THF; cited from earlier work
T4 sequence (Q9WYT0 whole entry R174A): as the sequence (Q9WYT0 whole entry R90A) above, with A90R, R174A counted along it

R174A FDTS [9] = target: T4, R174A FDTS; assay: Spectrophotometric titration of R174A FDTS with ligand; type: binding

Q: Which “oxidation of reduced FDTS in the presence of CH2THF” value (reduced WT FDTS [1]) does the source give for O=c1[nH]c(=O)n([C@H]2C[C@H](O)[C@@H](COP(=O)(O)O)O2)cc1F [5F-dUMP, 5-fluoro-2′-deoxyuridine-5′-monophosphate] here?
A: Its value is “cannot oxidize reduced FDTS”.

Q: For O=c1ccn([C@H]2C[C@H](O)[C@@H](CO)O2)c(=O)[nH]1 [dU, 2′-Deoxyuridine], which “oxidation of reduced FDTS flavin in the presence of CH2THF” value (reduced WT FDTS [2]) is on record?
A: The value was “failed to oxidize reduced WT FDTS; also recorded: neither dU nor dUMS cause oxidation of the reduced flavin; also recorded: No oxidation of the flavin occurred”.

Q: And the “loss of binding energy” value (WT FDTS [3]; dU binding to WT FDTS vs dUMP)?
A: The value was ~ 5.2 kcal/mol.

Q: Which results are given for O=c1ccn([C@H]2C[C@H](O)[C@@H](COP(=O)(O)O)O2)c(=O)[nH]1 [dUMP, 2′-deoxyuridine-5′-monophosphate]?
A: Kd (R90A FDTS [4]): 14 ± 2 µM; loss of binding energy (R90A FDTS [4]; dUMP binding to R90A FDTS vs WT): ~ 4.0 kcal/mol; pKa for N3 of dUMP ([5]; aqueous solution): 9.3; pKa of anionic phosphate oxygen of dUMP ([5]; phosphate oxygen, reference not given): about 7; rate constant for flavin oxidation, fold smaller than wild-type FDTS (R90A FDTS [6]): 8 fold; pKa of N3 of dUMP bound to FDTS (WT FDTS [7]; bound to WT FDTS, by the interaction of R174): below 8; stabilization of the N3 anion of bound dUMP by R174 (WT FDTS [7]; fully ionized at pH 8): at least 2.8 kcal mol^−1; Kd (WT FDTS [3]; Kd, WT FDTS, 0.1 M Tris-HCl, pH 8 at 25 °C, estimate from fitting to Eq. 1): ~0.03 µM; rate constant for flavin oxidation, fold smaller than wild-type FDTS (R174A FDTS [8]): 3000 fold; Kd (R174A FDTS [9]): 109 ± 6 µM; loss of binding energy (R174A FDTS [9]; dUMP binding to R174A FDTS vs WT): ~ 5.4 kcal/mol

Q: With O=c1ccn([C@H]2C[C@H](O)[C@@H](COS(=O)(=O)O)O2)c(=O)[nH]1 [dUMS, 2′-deoxyuridine-5′-monosulfate] as the compound, how does the “oxidation of reduced FDTS flavin in the presence of CH2THF” value (reduced WT FDTS [2]) read?
A: The value was “unable to oxidize reduced FDTS; also recorded: failed to oxidize reduced FDTS; also recorded: neither dU nor dUMS cause oxidation of the reduced flavin; also recorded: No oxidation of the flavin occurred”.
